5HT1E ag: activates the human 5-HT1E serotonin receptor; activation, % at 6 µM; P28566; hit rate 0.69% among 65,000; CHO 5-HT1E Ga15 NFAT-bla reporter, FRET; 0% DMSO wells, 100% control agonist wells;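 active means activation above a set limit, the screen-wide mean activation plus 3 SD, cut at about 8.5% in these data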;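 further: 100% = positive control agonist at 1 µM giving full maximal response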
Target sequence (P28566 whole entry, looked up): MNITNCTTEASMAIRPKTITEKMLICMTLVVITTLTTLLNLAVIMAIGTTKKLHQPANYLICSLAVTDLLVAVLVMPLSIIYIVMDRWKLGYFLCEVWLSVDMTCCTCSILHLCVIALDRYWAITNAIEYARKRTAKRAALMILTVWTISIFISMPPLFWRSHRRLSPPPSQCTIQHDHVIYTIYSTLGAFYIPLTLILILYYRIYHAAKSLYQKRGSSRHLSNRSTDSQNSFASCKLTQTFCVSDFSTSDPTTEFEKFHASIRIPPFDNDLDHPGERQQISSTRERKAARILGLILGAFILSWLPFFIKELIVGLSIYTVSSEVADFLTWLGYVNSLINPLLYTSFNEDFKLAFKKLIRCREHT
HEK293 NFkB inh: lowers PMA/ionomycin-induced NF-kB signal in HEK293 cells | AID 465 | inhibition, % at 3 µM | HEK-293 NF-kB luciferase reporter, luminescence | hit rate 0.21% among 62,000;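 active means inhibition above the mean of all tested compounds plus 3 SD, cut at about 40% in these data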;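 further: 0% = stimulated DMSO wells and 100% = 10 µM reference inhibitor 5653914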
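System: NF-kB luciferase reporter HEK-293 cells | Replication: Single test | Control set: DMSO vs reference inhibitor | Evaluation: % inhibition | Schedule: 1 h pretreatment, 16 h stimulation, 37 °C | Probe or stimulus: PMA with ionomycin | Compound dosing: One dose, 3 µM | Detection: Luciferase luminescence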
Jurkat tox 60K: cytotoxicity toward Jurkat cells | Jurkat E6.1 viability, ATP luminescence, 48 h | inhibition, % at 4 µM | hit rate 1.2% among 56,000;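 active means inhibition above the mean inhibition of all tested compounds plus 3 SD, cut at about 28% in these data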
5HT1a antag: antagonists of human 5-HT1a serotonin receptor; hit rate 0.68% among 62,000; AID 612; inhibition, % at 10 µM; CHO 5-HT1a Ga15 NFAT-bla reporter, antagonist mode; P08908;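 active means inhibition above the mean of all tested compounds plus 3 SD, cut at about 43% in these data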;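 further: receptor stimulated by 5-CT agonist at 100 nM near EC80; beta-lactamase reporter measured by ratiometric fluorescence of a cleavable substrate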
HTR1A agonist: activates the human 5-HT1a serotonin receptor; P08908; CHO 5-HT1a Ga15 NFAT-bla reporter, FRET ratio; 0% basal, 100% maximal reference agonist; activation, % at 10 µM; hit rate 0.56% among 65,000;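 active means activation above the screen-wide mean activation plus 3 SD, cut at about 19% in these data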;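 further: 0% = DMSO wells and 100% = 5-CT at EC100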
HTR1E antagonist: 5-HT1E (human) receptor antagonism; inhibition, % at 6 µM; hit rate 0.99% among 65,000; P28566; CHO 5-HT1E Ga15 NFAT-bla reporter, FRET, antagonist;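 active means inhibition above a set limit, the mean inhibition across every tested compound plus 3 SD, cut at about 29% in these data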;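 further: signal is the 460 over 535 nm emission ratio of beta-lactamase substrate; 0% = agonist plus DMSO wells and 100% = wells without agonist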
Numbers without * were called inactive; x = no result given. Rows were chosen to be rich in hits. Some 3.3% of all compounds tested hit in one or more screens of this group.

SMILES | 5HT1E ag | HEK293 NFkB inh | Jurkat tox 60K | 5HT1a antag | HTR1A agonist | HTR1E antagonist
COCCn1c(SCc2nc3ccccc3s2)nc2ccccc21 | 0 | -17 | 9 | 11 | -2 | 4
Cc1ccc(-c2nnc3n2N=C(c2ccccc2)CS3)cc1 | 1 | -5 | 10 | 5 | -1 | 45*
O=C(O)c1cccc(COc2ccccc2Cl)c1 | 0 | 92* | x | -15 | 0 | -4
CCOc1ccccc1C1CC(=O)Nc2cc3c(cc21)OCCO3 (centres undefined) | -1 | 28 | 95* | 44* | -4 | 64*
CCCCn1c(=N)n(CC(O)COc2cccc(C)c2)c2ccccc21 (centres undefined) | 0 | 1 | 13 | 43* | -1 | 0
COCCn1c(COc2ccc(Cl)cc2)nnc1SCC(N)=O | 0 | 3 | 1 | 5 | 2 | -2
Cc1nc(SCc2c(F)cccc2Cl)c2c(=O)n(C)c(=O)n(C)c2n1 | 0 | 4 | -2 | -8 | 1 | -4
O=C(O)c1ccc2cccc(Cl)c2c1O | 0 | 14 | 0 | 52* | -3 | 1
CN(C)CCOC(=O)CCc1ccccc1 | 0 | 4 | -2 | -28 | -6 | -4
CCC(=O)N1CCN(c2ccccc2NC(=O)COc2cc(C)ccc2C(C)C)CC1 | -1 | 20 | 3 | 58* | 5 | 3
Cn1c(SCc2nc3ccccc3c(=O)[nH]2)nnc1-c1ccco1 | 0 | -1 | -7 | -5 | 0 | -11
CCCC(NS(=O)(=O)c1ccc(Br)cc1)C(=O)O (centres undefined) | 1 | 4 | 9 | 11 | 1 | 6
CCOCCN1CCN(c2c(C)c(C)nc3cc(-c4cc(OC)cc(OC)c4)nn23)CC1 | 4 | 35 | x | 7 | -1 | 40*
COCCCNC(=O)c1ccc(CS(=O)(=O)c2ccc(OC)cc2)o1 | -1 | 10 | -8 | 10 | 0 | 31*
CN(C)CCCN1C(=O)C(O)=C(C(=O)c2cccs2)C1c1ccccn1 (centres undefined) | 0 | 16 | -8 | 6 | -1 | 6
Cc1nnc2n1N=CC=C(c1ccccc1)S2 | 0 | 2 | 7 | 9 | 0 | 30*
O=c1cc(N2CCC(Cc3ccccc3)CC2)[nH]c(=O)n1C1CCCCC1 | 0 | 21 | -3 | -2 | -1 | 3
CCOC(=O)NC(Nc1ccc(S(N)(=O)=O)cc1)(C(=O)OCC)C(F)(F)F (centres undefined) | -1 | 4 | 1 | 14 | 2 | 11
CC(=O)Nc1ccc(NC(=O)CSC2=NCCS2)cc1 | 0 | 3 | -6 | 3 | -3 | -5
CCCN(CCC)S(=O)(=O)c1ccc(C(=O)Nc2nnc(-c3cccc(OC)c3)o2)cc1 | 0 | 45* | 10 | 10 | -1 | -8
NS(=O)(=O)c1ccc(NC(=O)COC(=O)CCNC(=O)NC23CC4CC(CC(C4)C2)C3)cc1 | 0 | 26 | x | 2 | 1 | -16
CCSc1cc(C2C(C(=O)OC)=C(C)NC3=C2C(=O)CCC3)c(C)o1 (centres undefined) | 0 | -4 | -7 | 3 | 0 | 0
CCOCC(=O)N1CCc2ccccc21 | 0 | 0 | -3 | 6 | 24* | 4
CCn1c(SCC(=O)Nc2cc3oc4ccccc4c3cc2OC)nnc1-c1cccs1 | -1 | 5 | 9 | 4 | 25* | 5
CCc1cccc(NC(=O)CS(=O)Cc2nc(-c3ccc(C)cc3)oc2C)c1 (centres undefined) | 0 | 8 | -5 | -14 | -3 | -16
SMILES | 5HT1E ag | HEK293 NFkB inh | Jurkat tox 60K | 5HT1a antag | HTR1A agonist | HTR1E antagonist
CCOc1ccc(OCC)c(NC(=O)CN2CCN(c3cccc(C)c3C)CC2)c1 | 28* | 10 | x | -11 | 4 | -7
CCOc1nc(Nc2ccc(-c3nc4ccccc4o3)cc2)nc(N2CCOCC2)n1 | 1 | 12 | 2 | -10 | 0 | 8
Cc1nn(-c2ccccc2)c2sc(C(=O)N3CCOCC3)cc12 | 1 | -2 | -1 | 8 | 1 | 36*
CC(=O)c1cn(CC(=O)Nc2ccccc2)c2ccccc12 | 0 | 18 | 37* | 5 | 0 | 6
O=C(c1ccccc1)C(CCC(CN1CCOCC1)C(=O)c1ccccc1)CN1CCOCC1 (centres undefined) | 0 | x | x | x | 2 | 13
O=C(NCC1CCCO1)C1CCN(C(=O)c2ccc(Br)cc2)CC1 (centres undefined) | 0 | 5 | 7 | -4 | -2 | -3
Cc1ccc(NC(=O)Cc2nn(C)c(=O)c3ccccc23)cc1F | -1 | 31 | x | 13 | 1 | 5
Cc1ccc(-c2csc(/C(C#N)=C(\O)CN3CCN(C(=O)c4ccco4)CC3)n2)cc1 | 0 | 3 | 4 | -1 | 0 | -4
N#Cc1c(N)nc(-c2ccccc2)nc1-c1ccccc1 | 0 | 19 | 6 | 23 | -1 | 30*
COc1ccc(C(=O)NC(=O)Nc2cc(C)ccn2)cc1 | -1 | 59* | 1 | 14 | -2 | 12
CCCOc1ccccc1C1CC(=O)Nc2cc3c(cc21)OCCO3 (centres undefined) | 0 | 47* | 98* | 75* | -1 | 71*
Cn1nnnc1SCCNC/C=C/c1ccccc1 | 0 | 14 | 4 | 4 | -4 | -6
CC(C)C(NC(=O)OC(C)(C)C)C(=O)N1CCCC1C(=O)NC(Cc1ccccc1)C(N)=O (centres undefined) | 0 | 4 | -5 | -2 | 0 | -4
CCOC(=O)N1CCC(n2c(SCC(=O)NCCC3=CCCCC3)nc3ccccc3c2=O)CC1 | -1 | 16 | x | 60* | 0 | 19
CCCCNC(=O)c1c(N)n(/N=C/c2ccccn2)c2nc3ccccc3nc12 | 1 | 13 | x | -7 | -2 | -12
Cn1c(NC(=O)c2cccc(Cn3cc(Cl)cn3)c2)nc2ccccc21 | 2 | -20 | 2 | 16 | 1 | -10
Cc1ccnc(SCC(=O)Nc2sc3c(c2C#N)CCCC3)n1 | -1 | 24 | 90* | 11 | 2 | 13
Cc1ccccc1-n1c(SCc2ccccn2)nc2n[nH]c(C)c2c1=N | 1 | 18 | 13 | -93 | 5 | 57*
Cc1cc(-c2nnc(-c3cc4ccccc4oc3=O)o2)c(C)n1-c1ccccc1 | -1 | 17 | x | 6 | 9 | 1
COC(=O)C1=C(CN2CCCc3ccccc32)NC(=O)NC1c1ccc(F)cc1 (centres undefined) | 0 | 70* | 0 | 8 | -2 | 4
COc1cc2c(O)c3c(c(-c4ccc5c(c4)OCO5)c2cc1OC)C(=O)OC3 | -1 | 34 | 60* | 21 | -1 | 34*
COc1cc2nc3c4ccccc4n(CC#N)c3nc2cc1OC | 2 | 5 | -1 | -11 | -2 | 5

Screening results (PubChem BioAssay)
